Source: ChEMBL document CHEMBL1157458, “Exploring the substituent effects on a novel series of C1'-dimethyl-aryl Delta8-tetrahydrocannabinol analogs” (Bioorg Med Chem, 2008)

How the values were obtained:
Homo sapiens = organism: Homo sapiens; assay: Selectivity ratio of Ki for human CB1 receptor to Ki for human CB2 receptor
[1] = Cytotoxicity against human U87 cells by side flank model relative to control; assay type: functional, U-87MG ATCC; settings: U-87 MG
[2] = Cytotoxicity against human MT310 cells assessed as cell death after 18 hrs; assay type: functional, cell-based
How it was run: (§1)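 Glioma lines (U-87MG, T98G, LN-229, DBTRG-O5MG, primary MT310) plated at 70% confluency in 100 µl supplemented medium, left overnight at 37 °C to adhere. Cells were then exposed to escalating drug amounts for 18 h. Viability was measured by CCK-8 absorbance at 450 nm relative to untreated controls. Values are the mean of three data points per determination, three independent determinations.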

[3] = Cytotoxicity against human LN229 cells assessed as cell death after 18 hrs; assay type: functional, cell-based; settings: LN-229, 18 h; how it was run: as §1
T98G = assay: Cytotoxicity against human T98G cells assessed as cell death after 18 hrs; assay type: functional, cell-based; how it was run: as §1
Cannabinoid receptor 2 = Cannabinoid receptor 2 (Homo sapiens, UniProt P34972); assay: Displacement of [3H]CP-55940 from human CB2 receptor expressed in CHO-K1 cells; assay type: cell-based
[4] = Cytotoxicity against human DBTRG-O5MG cells assessed as cell death after 18 hrs; assay type: functional, cell-based; how it was run: as §1
Cannabinoid receptor 1 = Cannabinoid receptor 1 (Homo sapiens, UniProt P21554); assay: Displacement of [3H]CP-55940 from human CB1 receptor expressed in HEK293 cells; assay type: cell-based
[5] = Cytotoxicity against human U87MG cells assessed as cell death after 18 hrs; assay type: functional, U-87MG ATCC; how it was run: as §1

Sequence of Cannabinoid receptor 2 (P34972 whole entry): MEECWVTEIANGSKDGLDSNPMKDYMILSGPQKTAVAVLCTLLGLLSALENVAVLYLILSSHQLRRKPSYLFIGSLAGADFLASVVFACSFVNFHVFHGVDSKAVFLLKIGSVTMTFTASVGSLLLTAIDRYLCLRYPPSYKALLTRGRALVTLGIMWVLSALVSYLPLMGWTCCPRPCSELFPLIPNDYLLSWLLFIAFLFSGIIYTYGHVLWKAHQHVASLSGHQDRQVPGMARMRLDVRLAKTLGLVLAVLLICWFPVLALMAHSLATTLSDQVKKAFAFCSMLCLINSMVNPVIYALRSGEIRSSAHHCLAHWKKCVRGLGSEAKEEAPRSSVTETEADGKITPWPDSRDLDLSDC
Sequence of Cannabinoid receptor 1 (P21554 whole entry): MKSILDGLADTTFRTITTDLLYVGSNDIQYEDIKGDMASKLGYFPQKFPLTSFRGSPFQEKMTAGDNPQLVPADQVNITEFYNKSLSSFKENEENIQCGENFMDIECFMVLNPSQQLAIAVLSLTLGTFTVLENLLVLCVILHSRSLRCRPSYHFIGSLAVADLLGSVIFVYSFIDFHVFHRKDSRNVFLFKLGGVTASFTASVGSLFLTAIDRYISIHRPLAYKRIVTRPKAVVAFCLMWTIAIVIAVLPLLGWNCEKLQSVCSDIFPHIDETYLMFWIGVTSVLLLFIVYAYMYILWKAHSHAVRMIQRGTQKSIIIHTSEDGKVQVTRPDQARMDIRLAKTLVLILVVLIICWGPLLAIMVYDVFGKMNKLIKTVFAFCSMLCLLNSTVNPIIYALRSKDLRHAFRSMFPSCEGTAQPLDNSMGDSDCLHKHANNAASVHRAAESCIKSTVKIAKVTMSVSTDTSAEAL

Structure (SMILES)	Ratio Ki (Homo sapiens)	EC50 [1] [nM]	EC50 [2] [nM]	EC50 [3] [nM]	EC50 (T98G) [nM]	Ki (Cannabinoid receptor 2) [nM]	EC50 [4] [nM]	Ki (Cannabinoid receptor 1) [nM]	Activity [5] [%]
CC1=CC[C@@H]2[C@@H](C1)c1c(O)cc(C(C)(C)c3ccc(C(N)=O)cc3)cc1OC2(C)C	1.01	–	–	–	–	–	–	–	–
CCc1ccc(C(C)(C)c2cc(O)c3c(c2)OC(C)(C)[C@@H]2CC=C(C)C[C@@H]32)cc1	2.76	2520	4110	1670	3230	0.67	3000	1.85	–
CC1=CC[C@@H]2[C@@H](C1)c1c(O)cc(C(C)(C)c3ccccc3C)cc1OC2(C)C	3.23	–	–	–	–	10.7	–	34.4	–
CCCc1ccc(C(C)(C)c2cc(O)c3c(c2)OC(C)(C)[C@@H]2CC=C(C)C[C@@H]32)cc1	0.23	3170	6460	2440	3630	7.83	3580	1.77	–
CC1=CC[C@@H]2[C@@H](C1)c1c(O)cc(C(C)(C)c3cccc(Br)c3)cc1OC2(C)C	2.94	–	–	–	–	0.54	–	1.59	–
CC1=CC[C@@H]2[C@@H](C1)c1c(O)cc(C(C)(C)c3ccccc3)cc1OC2(C)C	13.5	3080	4290	2630	4680	–	2270	–	75
CC1=CC[C@@H]2[C@@H](C1)c1c(O)cc(C(C)(C)c3cccc(Cl)c3)cc1OC2(C)C	0.79	–	–	–	–	3.54	–	2.8	–
CC1=CC[C@@H]2[C@@H](C1)c1c(O)cc(C(C)(C)c3cccs3)cc1OC2(C)C	4	1830	4100	2020	2210	0.27	2670	1.08	–
CC1=CC[C@@H]2[C@@H](C1)c1c(O)cc(C(C)(C)c3cccc(F)c3)cc1OC2(C)C	5.84	–	–	–	–	0.9	–	5.26	–
CC1=CC[C@@H]2[C@@H](C1)c1c(O)cc(C(C)(C)c3cccc(C)c3)cc1OC2(C)C	2.24	–	–	–	–	1.13	–	2.53	–
CC1=CC[C@@H]2[C@@H](C1)c1c(O)cc(C(C)(C)c3ccc(Br)cc3)cc1OC2(C)C	3.26	–	–	–	–	1.54	–	5.03	–
CC1=CC[C@@H]2[C@@H](C1)c1c(O)cc(C(C)(C)c3cc(C)cc(C)c3)cc1OC2(C)C	1.48	–	–	–	–	7.45	–	11	–
CC1=CC[C@@H]2[C@@H](C1)c1c(O)cc(C(C)(C)c3ccc(F)cc3)cc1OC2(C)C	6.14	2550	8780	2020	3300	12.4	3080	76.1	–
CC1=CC[C@@H]2[C@@H](C1)c1c(O)cc(C(C)(C)c3ccc(C)cc3)cc1OC2(C)C	3.56	–	–	–	–	0.88	–	3.13	–
CC1=CC[C@@H]2[C@@H](C1)c1c(O)cc(C(C)(C)c3ccc(Cl)cc3)cc1OC2(C)C	11.2	3270	7310	2870	3400	1.68	4610	18.8	–
CC1=CC[C@@H]2[C@@H](C1)c1c(O)cc(C(C)(C)c3cccc(C#N)c3)cc1OC2(C)C	2.98	–	–	–	–	0.91	–	2.72	–
CC1=CC[C@@H]2[C@@H](C1)c1c(O)cc(C(C)(C)c3ccc(C#N)cc3)cc1OC2(C)C	3.66	–	–	–	–	2.53	–	9.25	–
